# Assays:
# [1] = Radiochemical stability in saline; type: physicochemical; conditions: NaCl 0.9% (w/v), room temperature (23 °C), up to 24 h
# In short: (§1)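 The 99mTc-labelled test compound was incubated in 0.9% NaCl at 23 °C or in plasma at 37 °C with agitation. Samples were taken at 1, 2, 4, 8 and 24 h. Radiochemical purity was measured by TLC in acetone (free pertechnetate) and glacial acetic acid/water 15:85 (99mTcO2), with strips counted by scintillation. There were 6 samples per time point, each assessed in duplicate.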
# [2] = tested on: A549 cells; assay: Cell binding of radiolabeled compound; design: species or system human
# In short: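 A549 and MRC-5 cells were grown in DMEM with 10% FBS and 1% penicillin/streptomycin (37 °C, 5% CO2), trypsinised, resuspended in PBS pH 7.4 and trypan-blue counted. Labelled test compound (0.1 μM), 99mTc-chelator alone (1.3 μM), or test compound plus 10-fold excess unlabelled cardenolide was shaken with 250 000 viable cells/tube (140 rpm, 120 min, 37 °C). Pellets were counted. Three biological × three technical replicates.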
# [3] = Blood clearance in healthy mice; type: in vivo; conditions: healthy BALB/c mice, i.v. tail vein
# In short: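 Female BALB/c mice (20 g, 8 weeks old; n = 6 per time point) received 100 μL (3.7 MBq) of diluted 99mTc-labelled test compound (final volume 1800 μL) by tail vein. Blood was sampled at 5, 15, 30, 60, 120 and 240 min, weighed and counted for radioactivity. Percent injected dose per mL blood (%ID/mL) was plotted against time.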
# [4] = tested on: Na+/K+-ATPase α1,2,3 subunit of the porcine cortex; assay: Na+/K+-ATPase inhibition assay; type: biochemical; conditions: 0.1 μM compound, 30 min co-incubation, positive control = 100% activity
# In short: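 Porcine cortex Na+/K+-ATPase (α1,2,3; 0.05 U/mL) was preincubated 30 min with test compound (0.1 μM) in 40 mM Tris–HCl pH 7.5, 80 mM NaCl, 1 mM EDTA and 8 mM MgAc2. ATP (4 mM) was then added and the reaction stopped after 30 min. Released Pi was read by malachite green at 600 nm after subtracting the no-enzyme control. Uninhibited enzyme defined 100% activity. Run in triplicate.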
# [5] = Biodistribution in healthy mice; type: in vivo, BALB/c mice; conditions: i.v.
# [6] = tested on: A549 cells; assay: MTT cell viability assay, A549; type: cell-based; conditions: read-out: IC50 A549 cell line, 48 h, human non-small-cell lung cancer A549
# In short: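 A549 cells (1 × 10^4/well), cultured in DMEM with 10% FBS and antibiotics, were exposed to a range of concentrations of the […] test compound for 48 h. MTT was added (1 mg/mL final) for 4 h at 37 °C, formazan was dissolved in DMSO, and absorbance was read at 570 nm. Cells given 0.5% DMSO defined 100% viability. IC50 came from dose–response curves.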
# [7] = Radiochemical stability in plasma; type: in vitro ADME; conditions: 37 °C, under agitation, up to 24 h
# In short: as §1
# [8] = tested on: MRC-5 cells; assay: MTT cell viability assay, MRC-5; type: cell-based; conditions: read-out: IC50 non-tumor MRC-5 cell line, 48 h, human fetal lung fibroblast MRC-5
compound,measurement,setting,value
^99mTc-DTPA–digitoxigenin,Radiochemical stability in saline,[1],remained stable
same,Binding to A549 cells when co-incubated with free digitoxigenin,"[2]; 0.1 μM, 10-fold excess of free digitoxigenin, 2 h",reduced to the rate of non-tumor MRC-5 cells
same,Binding to A549 cells compared with non-tumor MRC-5 cells,"[2]; 0.1 μM, 2 h incubation, 37 °C",significantly higher binding
same,Blood half-life,[3],11.7 min
same,Na+/K+-ATPase enzymatic activity remaining,[4],less than 50%
same,"Biodistribution, blood",[5]; 30 min,0.51 %ID/g
same,"Biodistribution, heart",[5]; 30 min,0.31 %ID/g
same,"Biodistribution, intestine",[5]; 30 min,24.97 %ID/g
same,"Biodistribution, kidney",[5]; 30 min,1.64 %ID/g
same,"Biodistribution, liver",[5]; 30 min,4.74 %ID/g
same,"Biodistribution, lungs",[5]; 30 min,1.46 %ID/g
same,"Biodistribution, muscle",[5]; 30 min,0.50 %ID/g
same,"Biodistribution, spleen",[5]; 30 min,0.90 %ID/g
same,"Biodistribution, thyroid",[5]; 30 min,0.59 %ID/g
same,"Biodistribution, blood",[5]; 2 h,0.43 %ID/g
same,"Biodistribution, heart",[5]; 2 h,0.32 %ID/g
same,"Biodistribution, intestine",[5]; 2 h,27.06 %ID/g
same,"Biodistribution, kidney",[5]; 2 h,1.48 %ID/g
same,"Biodistribution, liver",[5]; 2 h,2.34 %ID/g
same,"Biodistribution, lungs",[5]; 2 h,0.6 %ID/g
same,"Biodistribution, muscle",[5]; 2 h,0.26 %ID/g
same,"Biodistribution, spleen",[5]; 2 h,0.85 %ID/g
same,"Biodistribution, thyroid",[5]; 2 h,0.59 %ID/g
same,IC50,[6],120 nM
same,Radiochemical stability in plasma,[7],remained stable
same,IC50,[8],780 nM
"O=C([O-])CN(CCN(CC(=O)[O-])CC(=O)[O-])CCN(CC(=O)[O-])CC(=O)[O-].[99Tc+4] [^99mTc-DTPA, reference compound]",Affinity to A549 cancer cells,"[2]; 1.3 μM, 2 h incubation, 37 °C",low affinity
"O=C(O)CN(CCN(CC(=O)O)CC(=O)O)CCN(CC(=O)O)CC(=O)O [DTPA, diethylenetriaminepentaacetic acid]",Na+/K+-ATPase enzymatic activity remaining,[4],no influence
"C[C@]12CC[C@H](O)C[C@H]1CC[C@@H]1[C@@H]2CC[C@]2(C)[C@@H](C3=CC(=O)OC3)CC[C@]12O [DIG, digitoxigenin]",Na+/K+-ATPase enzymatic activity remaining,[4],less than 50%

# — paper PMC6933791 (ACS Omega, 2019)
